This passage reports Km results from ChEMBL document CHEMBL1127042, “Molecular size and flexibility as determinants of selectivity in the oxidation of N-methyl-4-phenyl-1,2,3,6-tetrahydropyridine analogs by monoamine oxidase A and B” (J Med Chem, 1993).

Substrate in data set [1]: CN1CC=C(CCc2ccsc2)CC1
As to the kind of experiment: (§1) Michaelis-Menten constant against MAO A. An outline of the steps:
(§2)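 Human liver MAO A expressed in yeast, purified. Initial oxidation rates measured polarographically (O2 uptake) at 30 °C in sodium phosphate buffer, pH 7.2, with 0.2% (w/v) Brij-35. Enzyme was added last to start the reaction, and its amount was set so rates were read within 60-120 s. Vmax came from double-reciprocal plots. TN was Vmax divided by flavin content. Flavin content was found from the optical density change on anaerobic reduction by kynuramine.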

Substrate in data set [2]: CN1CC=C(c2ccc3ccccc3c2)CC1
The data set is described as §1. An outline of the steps:
as §2

Substrate in data set [3]: CN1CC=C(CCc2ccc3ccccc3c2)CC1
The description is as §1. An outline of the steps:
as §2

Substrate in data set [4]: CN1CC=C(Cc2cccc3ccccc23)CC1
The data set is described as §1. An outline of the steps: as §2

Substrate in data set [5]: CN1CC=C(Cc2cccs2)CC1
The description is as §1. An outline of the steps: as §2

Substrate in data set [6]: CN1CC=C(Cc2ccc3ccccc3c2)CC1
The description is as §1. An outline of the steps:
as §2

Substrate in data set [7]: CN1CC=C(CCc2ccccc2)CC1
The description is as §1. An outline of the steps:
as §2

Substrate in data set [8]: CN1CC=C(CCc2cccc3ccccc23)CC1
The description is as §1. An outline of the steps:
as §2

Substrate in data set [9]: CN1CC=C(CCc2cccs2)CC1
The data set is described as §1. An outline of the steps:
as §2

Substrate in data set [10]: CN1CC=C(Cc2ccccc2)CC1
The description is as §1. An outline of the steps: as §2

Substrate in data set [11]: CN1CC=C(c2cccc3ccccc23)CC1
Described as §1. An outline of the steps:
as §2

Substrate in data set [12]: NCCC(=O)c1ccccc1N
Described as §1. An outline of the steps: as §2

Substrate in data set [13]: CN1CC=C(c2ccsc2)CC1
The data set is described as §1. An outline of the steps: as §2

Substrate in data set [14]: CN1CC=C(c2cccs2)CC1
Described as §1. An outline of the steps: as §2

Substrate in data set [15]: NCc1ccccc1
The description is as §1. An outline of the steps:
as §2

Substrate in data set [16]: CN1CC=C(Cc2ccsc2)CC1
The description is as §1. An outline of the steps:
as §2

Substrate in data set [17]: CN1CC=C(CCc2ccsc2)CC1
Briefly: (§3) Michaelis-Menten constant against MAO B. On the set-up: species or system Bos taurus. An outline of the steps:
(§4)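 Beef liver MAO B, purified. Initial oxidation rates measured polarographically at 30 °C in sodium phosphate buffer, pH 7.2, with 0.2% (w/v) Brij-35. The reaction was started by adding enzyme, dosed so rates were measurable within 60-120 s. Vmax came from double-reciprocal plots. Turnover number was Vmax per flavin content. Flavin content came from the optical density change on anaerobic reduction by benzylamine.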

Substrate in data set [18]: CN1CC=C(c2ccc3ccccc3c2)CC1
Described as §3. On the set-up: species or system Bos taurus. An outline of the steps: as §4

Substrate in data set [19]: CN1CC=C(CCc2ccc3ccccc3c2)CC1
The description is as §3. The arrangement: species or system Bos taurus. An outline of the steps: as §4

Substrate in data set [20]: CN1CC=C(Cc2cccc3ccccc23)CC1
Described as §3. On the set-up: species or system Bos taurus. An outline of the steps:
as §4

Substrate in data set [21]: CN1CC=C(Cc2cccs2)CC1
The description is as §3. On the set-up: species or system Bos taurus. An outline of the steps:
as §4

Substrate in data set [22]: CN1CC=C(Cc2ccc3ccccc3c2)CC1
Described as §3. The arrangement: species or system Bos taurus. An outline of the steps: as §4

Substrate in data set [23]: CN1CC=C(CCc2ccccc2)CC1
The data set is described as §3. On the set-up: species or system Bos taurus. An outline of the steps:
as §4

Substrate in data set [24]: CN1CC=C(CCc2cccc3ccccc23)CC1
Described as §3. On the set-up: species or system Bos taurus. An outline of the steps: as §4

Substrate in data set [25]: CN1CC=C(CCc2cccs2)CC1
The description is as §3. The arrangement: species or system Bos taurus. An outline of the steps: as §4

Substrate in data set [26]: CN1CC=C(Cc2ccccc2)CC1
The description is as §3. The arrangement: species or system Bos taurus. An outline of the steps: as §4

Substrate in data set [27]: CN1CC=C(c2cccc3ccccc23)CC1
The description is as §3. The arrangement: species or system Bos taurus. An outline of the steps: as §4

Substrate in data set [28]: NCCC(=O)c1ccccc1N
Described as §3. The arrangement: species or system Bos taurus. An outline of the steps:
as §4

Substrate in data set [29]: CN1CC=C(c2ccsc2)CC1
The data set is described as §3. On the set-up: species or system Bos taurus. An outline of the steps: as §4

Substrate in data set [30]: CN1CC=C(c2cccs2)CC1
The description is as §3. On the set-up: species or system Bos taurus. An outline of the steps: as §4

Substrate in data set [31]: NCc1ccccc1
The data set is described as §3. The arrangement: species or system Bos taurus. An outline of the steps:
as §4

Substrate in data set [32]: CN1CC=C(Cc2ccsc2)CC1
Described as §3. The arrangement: species or system Bos taurus. An outline of the steps:
as §4

B1: Amine oxidase [flavin-containing] A (Homo sapiens) (protein)
chain: MENQEKASIAGHMFDVVVIGGGISGLSAAKLLTEYGVSVLVLEARDRVGGRTYTIRNEHVDYVDVGGAYVGPTQNRILRLSKELGIETYKVNVSERLVQYVKGKTYPFRGAFPPVWNPIAYLDYNNLWRTIDNMGKEIPTDAPWEAQHADKWDKMTMKELIDKICWTKTARRFAYLFVNINVTSEPHEVSALWFLWYVKQCGGTTRIFSVTNGGQERKFVGGSGQVSERIMDLLGDQVKLNHPVTHVDQSSDNIIIETLNHEHYECKYVINAIPPTLTAKIHFRPELPAERNQLIQRLPMGAVIKCMMYYKEAFWKKKDYCGCMIIEDEDAPISITLDDTKPDGSLPAIMGFILARKADRLAKLHKEIRKKKICELYAKVLGSQEALHPVHYEEKNWCEEQYSGGCYTAYFPPGIMTQYGRVIRQPVGRIFFAGTETATKWSGYMEGAVEAGERAAREVLNGLGKVTEKDIWVQEPESKDVPAVEITHTFWERNLPSVSGLLKIIGFSTSVTALGFVLYKYKLLPRS
By Km is commonly meant the concentration of substrate that gives half-maximal velocity. With B1, the Michaelis-Menten constant (Km) in [1] is 130 µM; in data set [2], 4.6 µM; in data set [3] it was 43 µM; in data set [4], 167 µM; in [5], 48 µM; in [6], 36 µM. For the same protein, the Michaelis-Menten constant (Km) in data set [7] was 120 µM; in data set [8], 76 µM; in data set [9] it was 108 µM; in data set [10], 66 µM; in data set [11], 74 µM; in data set [12] it was 170 µM. In addition, the Km in data set [13] was found to be 102 µM; in data set [14] it was 188 µM; in data set [15], 780 µM; in data set [16], 136 µM.

B2: Amine oxidase [flavin-containing] B (Bos taurus) (protein)
chain: MSSKCDVVVVGGGISGMAAAKLLHDSGLNVIVLEARDRVGGRTYTLRNQKVKYVDLGGSYVGPTQNHILRLSKELGLETYKVNEVERLIHHTKGKSYPFRGSFPSVWNPITYLDHNNLWRTMDDMGREIPSDAPWKAPLAEQWDLMTMKELLDKICWTESSKQLAILFVNLCVTAEIHEVSALWFLWYVKQCGGTTRIFSTSNGGQERKFVGGSGQVSERIMDLLGDRVKLERPVIHIDQTGENVLVETLNHELYEAKYVISAVPPVLGMKIHFNPPLPMMRNQLITRVPLGSVIKSIVYYKEPFWRNMDYCGSMIIEGEEAPVAYALDDTKPDGSYPAIIGFILAHKARKLARLTKEERLKKLCDLYAKVLGSQEALHPVHYEEKNWCEEQYSGGCYTSYFPPGIMTQYGRVLRQPVGRIYFAGTETATHWSGYMEGAVEAGERAAREILHAMGKIPEDEIWLPEPESVDVPAKPITTTFLQRHLPSVPGLLKLIGLTTIFSATALGFLAHKRGLLVRI
Consider B2, for which the Km in data set [17] amounted to 57 µM; in data set [18] it was 730 µM; in data set [19], 1030 µM; in data set [20], 850 µM; in data set [21], 102 µM; in [22], 840 µM. Besides, the Km amounted to 54 µM in [23]; 1280 µM in data set [24]; 49 µM in data set [25]; 154 µM in data set [26]; 110 µM in [27]; 84 µM in [28]. The Km in [29] was 26 µM; in data set [30] it was 168 µM; in [31] it was 290 µM; in data set [32] it was 195 µM.
